The values below come from ChEMBL document CHEMBL1250528 (J Med Chem, 2010).

The nature of series [1]: Permeability of the compound in human Caco-2 cells. It is filed as ADME, cell-based. The conditions noted are these: read-out: permeability. (In general: Caco-2 monolayers are a common model of the intestinal barrier.)
Series [2] in a line: Clearance in Sprague-Dawley rat at 2.5 mg/kg, iv and 10 mg/kg, po. It is filed as ADME, organism-based. As to conditions: in vivo. A digest of the protocol: (§1)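 Male Sprague-Dawley rats (250-300 g), fasted overnight. IV bolus 2.5 mg/kg in 25% NMP/33% PEG 400/9% PG/33% water; oral gavage 10 mg/kg in PEG 400. Blood sampled at 0.05 (iv only), 0.25, 0.5, 1, 3, 6, 8 and 24 h post dose; composite profile. Plasma stored at -20 °C, then analysed by LC/MS/MS.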

Series [3] can be described thus: Metabolic stability in mouse liver microsomes assessed as metabolic rate. It is filed as ADME, Microsome. For orientation: Liver microsomes are a subcellular fraction often used to study metabolism.
The nature of series [4]: Half life in BALB/c mouse at 5 mg/kg, iv and 10 mg/kg, po. It is filed as ADME, organism-based. The conditions noted are these: in vivo. An outline of the steps:
(§2)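 Male BALB/c mice (20-25 g), fasted overnight. IV bolus 5 mg/kg in 20% NMP/35% PEG 400/10% PG/35% water; oral gavage 10 mg/kg in PEG 400. Retro-orbital blood at 0.05 (iv only), 0.25, 0.5, 1, 3, 6, 8 and 24 h; three mice per time point, giving a composite profile. Plasma analysed by LC/MS/MS.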

The nature of series [5]: Metabolic stability in mouse hepatocytes assessed as metabolic rate per million cells. It is filed as ADME, cell-based, Hepatocyte.
A short description of series [6]: Tmax in Sprague-Dawley rat at 2.5 mg/kg, iv and 10 mg/kg, po. It is filed as ADME, organism-based. As to conditions: in vivo. An outline of the steps: as §1
Series [7] concerns Hepatocyte. As to the kind of experiment: Metabolic stability in rat hepatocytes assessed as metabolic rate per million cells. It is filed as ADME, cell-based.
The nature of series [8]: Cmax in Sprague-Dawley rat at 2.5 mg/kg, iv and 10 mg/kg, po. It is filed as ADME, organism-based. As to conditions: in vivo. An outline of the steps: as §1
A short description of series [9]: Volume of distribution at steady state in BALB/c mouse at 5 mg/kg, iv and 10 mg/kg, po. It is filed as ADME, organism-based. As to conditions: in vivo, read-out: Vdss. An outline of the steps: as §2
The nature of series [10]: AUC (0 to 24 hrs) in Sprague-Dawley rat at 2.5 mg/kg, iv and 10 mg/kg, po. It is filed as ADME, organism-based. The conditions noted are these: plasma. A digest of the protocol: as §1
Series [11] can be described thus: Mean residence time in BALB/c mouse at 5 mg/kg, iv and 10 mg/kg, po. As to conditions: in vivo. It is filed as ADME, organism-based. An outline of the steps:
as §2

Series [12] is described as follows: Oral bioavailability in BALB/c mouse at 10 mg/kg. It is filed as ADME, organism-based. The conditions noted are these: in vivo. A digest of the protocol: as §2
Series [13] can be described thus: Half life in Sprague-Dawley rat at 2.5 mg/kg, iv and 10 mg/kg, po. It is filed as ADME, organism-based. As to conditions: in vivo. A digest of the protocol:
as §1

Series [14] is described as follows: Volume of distribution at steady state in Sprague-Dawley rat at 2.5 mg/kg, iv and 10 mg/kg, po. It is filed as ADME, organism-based. The conditions noted are these: in vivo, read-out: Vdss. A digest of the protocol: as §1
The test system of series [15] is Liver microsomes. The series can be described thus: Metabolic stability in human liver microsomes assessed as metabolic rate. It is filed as ADME, Microsome.
Series [16] in a line: Clearance in BALB/c mouse at 5 mg/kg, iv and 10 mg/kg, po. It is filed as ADME, organism-based. As to conditions: in vivo. A digest of the protocol:
as §2

The nature of series [17]: Mean residence time in Sprague-Dawley rat at 2.5 mg/kg, iv and 10 mg/kg, po. It is filed as ADME, organism-based. As to conditions: in vivo. A digest of the protocol:
as §1

Series [18] in a line: AUC (0 to 8 hrs) in BALB/c mouse at 5 mg/kg, iv and 10 mg/kg, po. It is filed as ADME, organism-based. The conditions noted are these: plasma. A digest of the protocol: as §2
The nature of series [19]: Tmax in BALB/c mouse at 5 mg/kg, iv and 10 mg/kg, po. It is filed as ADME, organism-based. The conditions noted are these: in vivo. An outline of the steps:
as §2

Series [20] in a line: Cmax in BALB/c mouse at 5 mg/kg, iv and 10 mg/kg, po. As to conditions: in vivo. It is filed as ADME, organism-based. A digest of the protocol:
as §2

Series [21] deals with Liver microsomes. As to the kind of experiment: Metabolic stability in rat liver microsomes assessed as metabolic rate. It is filed as ADME, Microsome.
The nature of series [22]: Oral bioavailability in Sprague-Dawley rat at 10 mg/kg. It is filed as ADME, organism-based. The conditions noted are these: in vivo. A digest of the protocol:
as §1

In series [23] the test system is Hepatocyte. As to the kind of experiment: Metabolic stability in human hepatocytes assessed as metabolic rate per million cells. It is filed as ADME, cell-based.

One may read the half-life as how long it takes for the measured level to halve. A low value points to fast loss. In general, Tmax refers to the time from dosing to the highest level. Usually Cmax stands for the peak of the concentration-time curve. In general, AUC(0-t) refers to exposure summed from dosing to a finite time, without extrapolation to infinity. Read a high AUC(0-t) as high exposure. A word on the MRT: it is the average time that molecules of a dose stay in the body. Usually bioavailability stands for dose-corrected exposure relative to a reference, in per cent.

In the case of `CCNC(=O)c1cn2ncnc(Nc3cc(C(=O)NOC)ccc3C)c2c1C`, the Papp in series [1] was determined as 0.5 ×10⁻⁶ cm/s.
With `CCCNC(=O)c1cn2ncnc(Nc3cc(C(=O)NC4CC4)ccc3C)c2c1C` [BMS-582949], the clearance in [2] came to 5.4 mL/min/kg; in series [16] it was 4.4 mL/min/kg. In addition, the Stability in series [3] was determined as 0.011 nmol/min/mg; in series [5], 0.006 nmol/min/million cells; in the series with Hepatocyte [7], 0.015 nmol/min/million cells; with Liver microsomes [15], 0.013 nmol/min/mg; in the series with Liver microsomes [21] it was 0.008 nmol/min/mg; in the series on Hepatocyte [23] it was 0.015 nmol/min/million cells. For the same compound, in series [1], the Papp worked out at 9.1 ×10⁻⁶ cm/s. For the same compound, the figures for the half-life in [4] and in series [13] were 2.6 h and 4 h, respectively. The Tmax in series [6] was 1.5 h; in [19], 1 h. Also, the Cmax in series [8] came to 7 µM; in [20], 15.3 µM. For the same compound, the results for the Vd in series [9] and in [14] were 0.9 L/kg and 1.1 L/kg, respectively. Also, the AUC(0-t) turned out to be 45.4 µM·h in series [10] and 75.5 µM·h in series [18]. The MRT in [11] turned out to be 3.3 h; in [17], 3.4 h. Further, the bioavailability in [12] is 90%; in series [22], 60%.
